In assay [1] the test system is Wnt1-mediated β-catenin signaling. Kind of assay: TOPbrite dual-luciferase reporter assay, inhibition of Wnt1-mediated signaling. Type of assay: cell-based, human. As to conditions: HEK293 TOPbrite cells transfected with Wnt1; treatment 6 h before measurement. Put shortly:
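Wnt1 construct was transfected with FuGENE HD into TOPbrite/Renilla HEK293 cells (DMEM/F12, 10% FBS, hygromycin, 37 °C), seeded 24 h earlier, then incubated 24–48 h. Linker peptides or LRP6 Fabs were added 6 h before reading. Dual-Glo firefly/Renilla luminescence ratio was calculated, in some instances normalized to nontreated controls.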
(In a reporter assay the amount or activity of a reporter protein is the signal.)

The test system of another assay is LRP6E1E2. Kind of assay: ELISA competition assay of Wnt.cys peptides with Fab YW210 for LRP6E1E2. In kind it is binding, human. As to conditions: LRP6E1E2 constant at 3x EC50, serial dilution of YW210. In general terms: In an ELISA, binding on a coated surface is turned into a signal by an enzyme label.
The test system of the next assay is Reck. Kind of assay: ELISA binding of linker peptides to Reck. As to conditions: immobilised biotinylated peptide. The essentials: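 Neutravidin-coated (5 μg/mL) plates blocked with 0.5% BSA/PBS for 2 h at room temperature, then loaded with 1 μg biotinylated linker peptide per well. Serial dilutions of His-tagged Reck in PBS/0.5% BSA/0.05% Tween 20 were incubated for 45 min at room temperature. After washing, bound protein was detected with HRP anti-His (1:5,000, 45 min) and TMB, reading absorbance at 450 nm.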

The test system of assay [2] is HEK293 luciferase reporter cells, phospho-LRP6 and active β-catenin. Type of assay: cell-based, human. The conditions noted are these: overexpression, 250 ng DNA, 24 h, Western blot.
For assay [3], the system named is HEK293 TOPbrite reporter cells, β-catenin signaling. Type of assay: cell-based, human. The conditions noted are these: transfection of 0 to 25 ng construct, 24 to 48 h; normalized to empty vector. Put shortly:
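HEK293 cells carried a stable firefly TOPbrite Wnt reporter plus pRL-SV40 Renilla and were kept in DMEM/F12 (50:50) with 10% FBS, GlutaMAX and 40 μg/mL hygromycin at 37 °C, 5% CO2. Cells were seeded at 20,000–40,000 per well, grown 24 h, then transfected with 0–25 ng Wnt or chimera construct using FuGENE HD. After 24–48 h, Dual-Glo firefly/Renilla ratio was normalized to empty vector.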

Assay [4] has as its target hLRP6_(E1E2) (residues 20 to 631), C-terminal hexahistidine-tag, for ELISA (human, UniProt O75581). Kind of assay: ELISA.

Bridge positions count the residues as written; N and C are the ends. Peptide text beside a SMILES is read from it.

Chain of hLRP6_(E1E2) (residues 20 to 631), C-terminal hexahistidine-tag, for ELISA (O75581 20-631): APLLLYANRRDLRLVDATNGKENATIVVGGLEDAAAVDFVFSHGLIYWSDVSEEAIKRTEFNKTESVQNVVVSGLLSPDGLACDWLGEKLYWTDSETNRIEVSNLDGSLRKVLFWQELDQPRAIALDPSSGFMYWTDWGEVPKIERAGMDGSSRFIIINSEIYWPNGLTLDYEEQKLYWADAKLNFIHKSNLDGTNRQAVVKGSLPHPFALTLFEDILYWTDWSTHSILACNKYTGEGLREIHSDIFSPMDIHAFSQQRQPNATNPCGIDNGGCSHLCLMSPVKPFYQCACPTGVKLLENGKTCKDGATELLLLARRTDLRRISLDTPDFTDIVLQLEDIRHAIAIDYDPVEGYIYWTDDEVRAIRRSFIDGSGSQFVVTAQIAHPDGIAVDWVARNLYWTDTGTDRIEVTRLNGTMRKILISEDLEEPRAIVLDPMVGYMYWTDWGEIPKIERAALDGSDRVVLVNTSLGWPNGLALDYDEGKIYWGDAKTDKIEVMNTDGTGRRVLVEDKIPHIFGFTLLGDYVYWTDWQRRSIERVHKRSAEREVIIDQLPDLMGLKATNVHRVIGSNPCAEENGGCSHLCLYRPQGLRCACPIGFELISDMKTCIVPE

Take “YW210: Fab that binds predominantly to the LRP6 E1 domain [reference compound]”: the “inhibition of Wnt1-mediated β-catenin signaling” value (“inhibition” below) in assay [1] is recorded as “inhibited Wnt1-induced signaling”.
For the molecule `CC[C@H](C)[C@@H]1NC(=O)[C@H](CCCCN)NC(=O)[C@H](CC(C)C)NC(=O)[C@H](Cc2ccccc2)NC(=O)[C@H]([C@@H](C)O)NC(=O)[C@@H]2CCCN2C(=O)[C@H](CCCNC(=N)N)NC(=O)[C@H](CCCCN)NC(=O)[C@H](CC(N)=O)NC(=O)[C@H](CCCNC(=N)N)NC(=O)[C@H](CO)NC(=O)[C@H](C)NC(=O)[C@H](CCCNC(=N)N)NC(=O)[C@H](C(C)C)NC(=O)[C@@H]2CCCN2C(=O)[C@H](CCC(=O)O)NC(=O)[C@H](C(C)C)NC(=O)[C@H](Cc2c[nH]cn2)NC(=O)[C@H](C(C)C)NC(=O)[C@@H](NC(=O)[C@@H](N)CCC(=O)O)CSSC[C@@H](C(=O)N[C@H](C(=O)O)C(C)C)NC(=O)[C@H](CC(=O)O)NC(=O)[C@H]([C@@H](C)O)NC(=O)[C@H](CC(=O)O)NC(=O)[C@H](CCSC)NC(=O)[C@@H]2CCCN2C(=O)[C@H](CCCCN)NC(=O)[C@H](CCCNC(=N)N)NC(=O)[C@H](Cc2ccc(O)cc2)NC(=O)[C@H](CO)NC(=O)[C@H](CC(C)C)NC(=O)[C@@H]2CCCN2C(=O)[C@H](CCCCN)NC(=O)[C@H](CCCCN)NC1=O` [W7a.cys] (H-ECVHVEPVRASRNKRPTFLKIKKPLSYRKPMDTDCV-OH; disulfide 2-35; N-terminus and C-terminus assumed), the “inhibition” value in assay [1] was “inhibited”. Moreover, the “competition of Fab YW210 with the peptide for LRP6E1E2 binding” value (“competition of Fab YW210” below) in the assay with LRP6E1E2 is “partially”. Moreover, the “binding to Reck” value in the assay with Reck was “bound Reck”.
With `CSCC[C@@H]1NC(=O)[C@H](CCC(=O)O)NC(=O)[C@H](CO)NC(=O)[C@@H](NC(=O)[C@@H](N)CO)CSSC[C@@H](C(=O)N[C@H](C(=O)O)C(C)C)NC(=O)[C@H](CC(=O)O)NC(=O)[C@H](CCCNC(=N)N)NC(=O)[C@H](CCC(=O)O)NC(=O)[C@H]([C@@H](C)O)NC(=O)[C@@H]2CCCN2C(=O)[C@H](C(C)C)NC(=O)[C@H](CCCCN)NC(=O)[C@H](Cc2ccccc2)NC(=O)[C@H](Cc2ccc(O)cc2)NC(=O)[C@H]([C@@H](C)O)NC(=O)[C@H](Cc2ccc(O)cc2)NC(=O)[C@H](CCCNC(=N)N)NC(=O)[C@@H]2CCCN2C(=O)[C@H](CCCNC(=N)N)NC(=O)[C@H](CC(C)C)NC(=O)[C@H]([C@@H](C)O)NC(=O)[C@H](CCC(=O)O)NC(=O)[C@H](C(C)C)NC(=O)[C@H](Cc2c[nH]c3ccccc23)NC(=O)CNC(=O)[C@H](CCCNC(=N)N)NC(=O)[C@H](CO)NC(=O)[C@H](CCC(=O)O)NC(=O)[C@H](CCCNC(=N)N)NC(=O)[C@H](Cc2c[nH]cn2)NC(=O)[C@H](CCCCN)NC(=O)[C@H](CCC(=O)O)NC(=O)[C@H](C(C)C)NC(=O)[C@H](C(C)C)NC1=O` [W3a.cys] (H-SCSEMVVEKHRESRGWVETLRPRYTYFKVPTERDCV-OH; disulfide 2-35; N-terminus and C-terminus assumed), the “competition of Fab YW210” value in the assay on LRP6E1E2 is listed as “could not be outcompeted”.
For the molecule `CC(C)C[C@@H]1NC(=O)[C@H](CCC(=O)O)NC(=O)[C@H](C)NC(=O)[C@H](CCCNC(=N)N)NC(=O)[C@H](CO)NC(=O)[C@H](C)NC(=O)[C@H](CCCNC(=N)N)NC(=O)[C@H](CC(N)=O)NC(=O)[C@H](CO)NC(=O)CNC(=O)[C@H](CCCNC(=N)N)NC(=O)[C@H](CC(N)=O)NC(=O)CNC(=O)[C@H](Cc2ccc(O)cc2)NC(=O)[C@H](CC(C)C)NC(=O)[C@H](C(C)C)NC(=O)[C@H](CCCNC(=N)N)NC(=O)[C@H](CO)NC(=O)[C@@H](NC(=O)CN)CSSC[C@@H](C(=O)N[C@H](C(=O)O)C(C)C)NC(=O)[C@H](CC(=O)O)NC(=O)[C@H](Cc2c[nH]cn2)NC(=O)[C@@H]2CCCN2C(=O)[C@H](CO)NC(=O)[C@@H]2CCCN2C(=O)[C@@H]2CCCN2C(=O)[C@H](CCCCN)NC(=O)[C@H](Cc2c[nH]cn2)NC(=O)[C@H](C)NC(=O)[C@@H]2CCCN2C(=O)[C@H](CC(=O)O)NC(=O)[C@H](CCC(=O)O)NC(=O)[C@@H]2CCCN2C(=O)[C@H](CCC(=O)O)NC(=O)[C@H](CC(C)C)NC(=O)[C@H](CCCNC(=N)N)NC(=O)[C@H](CC(C)C)NC1=O` [W1.cys] (H-GCSRVLYGNRGSNRASRAELLRLEPEDPAHKPPSPHDCV-OH; disulfide 2-38; N-terminus and C-terminus assumed), the “inhibition” value in assay [1] is “inhibited”. Further, the “competition of Fab YW210” value in the assay with LRP6E1E2 was “competed strongly”.
The like results for `CSCC[C@@H]1NC(=O)[C@H](C(C)C)NC(=O)[C@H](CCC(N)=O)NC(=O)[C@H](C(C)C)NC(=O)[C@@H](NC(=O)CN)CSSC[C@@H](C(=O)N[C@H](C(=O)O)C(C)C)NC(=O)[C@H](CC(=O)O)NC(=O)[C@H]([C@@H](C)O)NC(=O)[C@H](CCCNC(=N)N)NC(=O)[C@H]([C@@H](C)O)NC(=O)[C@H](C)NC(=O)[C@H](CCCNC(=N)N)NC(=O)[C@H](CCCNC(=N)N)NC(=O)[C@H](Cc2ccc(O)cc2)NC(=O)CNC(=O)[C@H](CCC(N)=O)NC(=O)[C@H](CCCNC(=N)N)NC(=O)[C@H](C)NC(=O)[C@H](C)NC(=O)[C@H]([C@@H](C)O)NC(=O)[C@H](Cc2ccccc2)NC(=O)[C@H](CC(N)=O)NC(=O)[C@H](C)NC(=O)CNC(=O)[C@H](CC(=O)O)NC(=O)[C@H](CCC(N)=O)NC(=O)[C@H]([C@@H](C)O)NC(=O)[C@H](C)NC1=O` [W2b.cys] (H-GCVQVMATQDGANFTAARQGYRRATRTDCV-OH; disulfide 2-29; N-terminus and C-terminus assumed) were, in that order, “inhibited” and “competed strongly”.

B1: Wnt1: human Wnt1, canonical, overexpressed (protein, UniProt P04628 28-370, looked up)
Proto-oncogene Wnt-1: ANSSGRWWGIVNVASSTNLLTDSKSLQLVLEPSLQLLSRKQRRLIRQNPGILHSVSGGLQSAVRECKWQFRNRRWNCPTAPGPHLFGKIVNRGCRETAFIFAITSAGVTHSVARSCSEGSIESCTCDYRRRGPGGPDWHWGGCSDNIDFGRLFGREFVDSGEKGRDLRFLMNLHNNEAGRTTVFSEMRQECKCHGMSGSCTVRTCWMRLPTLRAVGDVLRDRFDGASRVLYGNRGSNRASRAELLRLEPEDPAHKPPSPHDLVYFEKSPNFCTYSGRLGTAGTAGRACNSSSPALDGCELLCCGRGHRTRTQRVTERCNCTFHWCCHVSCRNCTHTRVLHECL
In the case of B1, in assay [2], the LRP6 phosphorylation result is given as “induced” and the “accumulation of active (nonphosphorylated) β-catenin” value is reported as “induced”. Besides, the “β-catenin signaling induced by overexpression (TOPbrite)” value in assay [3] was “induced β-catenin signaling”.

B2: Wnt3a: human Wnt3a, canonical, overexpressed (protein, UniProt P56704 19-352, looked up)
Protein Wnt-3a: SYPIWWSLAVGPQYSSLGSQPILCASIPGLVPKQLRFCRNYVEIMPSVAEGIKIGIQECQHQFRGRRWNCTTVHDSLAIFGPVLDKATRESAFVHAIASAGVAFAVTRSCAEGTAAICGCSSRHQGSPGKGWKWGGCSEDIEFGGMVSREFADARENRPDARSAMNRHNNEAGRQAIASHMHLKCKCHGLSGSCEVKTCWWSQPDFRAIGDFLKDKYDSASEMVVEKHRESRGWVETLRPRYTYFKVPTERDLVYYEASPNFCEPNPETGSFGTRDRTCNVSSHGIDGCDLLCCGRGHNARAERRREKCRCVFHWCCYVSCQECTRVYDVHTCK
As for B2, in assay [2], the LRP6 phosphorylation entry is reported as “induced” and the “accumulation of active (nonphosphorylated) β-catenin” value is listed as “induced”. Besides, in assay [3], the “β-catenin signaling induced by overexpression (TOPbrite)” value is on record as “induced β-catenin signaling”.

B3: YW210.09 Fab (Fab, V domains shown)
VH: EVQLVESGGGLVQPGGSLRLSCAASGFTFTNSYIHWVRQAPGKGLEWVGWITPYGGYTNYADSVKGRFTISADTSKNTAYLQMNSLRAEDTAVYYCARGSGHVNAVKNYGYVMDYWGQGTLVTVSS
VL: DIQMTQSPSSLSASVGDRVTITCRASQDVSTAVAWYQQKPGKAPKLLIYSASFLYSGVPSRFSGSGSGTDFTLTISSLQPEDFATYYCQQSYTTPPTFGQGTKVEIK
As to B3, in assay [4], the binding result is on record as “binds”.

(Values after paper PMC10089208 (Proceedings of the National Academy of Sciences of the …, 2023).)
